Measurements taken from ChEMBL document CHEMBL1145116, “Imidazo[1,2-b]pyridazines, novel nucleus with potent and broad spectrum activity against human picornaviruses: design, synthesis, and biological evaluation” (J Med Chem, 2003).
≈ marks a conversion by molar mass, not a printed value.

Columns and labels:
rhinovirus B14 [1] = test: (§1) Cytopathic effect was evaluated against rhino virus usingCPE/XTT assay; type: functional, human rhinovirus14
Procedure, shortened: (§2)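 HeLa cells were seeded at 10 000 per well in medium 199 with 5% FBS and grown overnight at 37 °C. Surviving cells were read with XTT (0.4 mg/mL) plus PMS after 3-4 h at 37 °C. IC50 (CPE inhibition) and TC50 (versus a no-drug, no-virus control) came from the linear portion of the dose–response curves.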

rhinovirus B14 [2] = test: (§3) Antiviral activity was evaluated against rhino virus using PRA assay; type: functional, organism-based, human rhinovirus14; conditions: Rhinovirus B
Procedure, shortened: (§4)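 Rhinovirus 14 was adsorbed for 1 h at room temperature onto confluent H-HeLa monolayers grown in medium 199 with 10% FBS. Cells were overlaid with agarose and growth medium (5% FBS) containing compound in DMSO (final DMSO 0.01%), then held at 37 °C under CO2 until plaques appeared in DMSO controls. Plates were formalin-fixed, crystal-violet stained and plaques counted, with duplicate wells averaged. IC50/IC90 were computed by Reed–Muench.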

Human rhinovirus sp. [3] = test: as §3; type: functional, organism-based, human rhinovirus14; procedure, shortened: as §4
Coxsackievirus A21 [4] = test: Broad spectrum antiviral activity was evaluated against CA21C; type: functional, organism-based; conditions: Enterovirus C
Coxsackievirus A21 [5] = test: Broad spectrum antiviral activity was evaluated against coxsackievirus A21 mouse muscle adapted (CA21M); type: functional, organism-based; conditions: Enterovirus C, Muscle tissue
Coxsackievirus B3 = test: Broad spectrum antiviral activity was evaluated against CB3; type: functional, organism-based, and coxsackievirus b3; conditions: Enterovirus B
Human rhinovirus 1A = test: Broad spectrum antiviral activity was evaluated against HRV-1A; type: functional, organism-based, human rhinovirus1a
rhinovirus A2 = test: Broad spectrum antiviral activity was evaluated against HRV-2; type: functional, organism-based, human rhinovirus2; conditions: Rhinovirus A
Poliovirus 1 = test: Broad spectrum antiviral activity was evaluated against PV1; type: functional, organism-based; conditions: Enterovirus C
rhinovirus A16 = test: Broad spectrum antiviral activity was evaluated against HRV-16; type: functional, organism-based; conditions: Rhinovirus A
Human rhinovirus sp. [6] = test: as §1; type: functional, human rhinovirus14; procedure, shortened: as §2

Structure (SMILES) | TC50 (rhinovirus B14 [1]) | IC50 (rhinovirus B14 [2]) | also measured
CNC(=O)/C=C(\c1ccc(C)cc1)c1ccc2nc(N)c(-c3ccc(F)cc3)n2n1 | >10 µg/mL | 0.23 µg/mL (≈ 0.573 µM) | –
Nc1nc2ccc(/C(=N/Nc3ccccc3)c3ccccc3)nn2c1-c1ccc(F)cc1 | >10 µg/mL | > 10 µg/mL | –
CNC(=O)/C=C(/c1ccccc1)c1ccc2nc(N)c(-c3ccc(F)cc3)n2n1 | – | > 10 µg/mL | –
CNC(=O)/C=C(/c1ccc(C)cc1)c1ccc2nc(N)c(-c3ccc(F)cc3)n2n1 | >10 µg/mL | > 10 µg/mL | –
CCOC(=O)/C=C(\c1ccccc1)c1ccc2nc(N)c(-c3ccc(F)cc3)n2n1 | – | > 10 µg/mL | –
CNC(=O)/C=C(\c1ccccc1)c1ccc2nc(N)c(-c3ccc(F)cc3)n2n1 | 4.06 µg/mL (≈ 10.5 µM) | 0.11 µg/mL (≈ 0.284 µM) | –
Nc1nc2ccc(C(=O)c3ccccc3)nn2c1-c1ccccc1 | – | – | IC50 (Human rhinovirus sp. [3]): 7.19 µg/mL (≈ 22.9 µM)
CNC(=O)/C=C(/c1ccc(OC)cc1)c1ccc2nc(N)c(-c3ccc(F)cc3)n2n1 | >10 µg/mL | 4.2 µg/mL (≈ 10.1 µM) | –
Nc1nc2ccc(/C(=N/O)c3ccccc3)nn2c1-c1ccccc1 | >10 µg/mL | 0.04 µg/mL (≈ 0.121 µM) | IC50 (Coxsackievirus A21 [4]): 0.04 µg/mL (≈ 0.121 µM); IC50 (Coxsackievirus A21 [5]): 0.02 µg/mL (≈ 0.0607 µM); IC50 (Coxsackievirus B3): 0.05 µg/mL (≈ 0.152 µM); IC50 (Human rhinovirus 1A): 0.05 µg/mL (≈ 0.152 µM); IC50 (rhinovirus A2): 0.03 µg/mL (≈ 0.0911 µM); IC50 (Poliovirus 1): 0.04 µg/mL (≈ 0.121 µM); IC50 (rhinovirus A16): 0.06 µg/mL (≈ 0.182 µM)
CNC(=O)/C=C(\c1ccc(OC)cc1)c1ccc2nc(N)c(-c3ccc(F)cc3)n2n1 | >10 µg/mL | 0.6 µg/mL (≈ 1.44 µM) | –
Nc1nc2ccc(/C(=N/O)c3ccccc3)nn2c1-c1ccc(F)cc1 | – | – | TC50 (Human rhinovirus sp. [6]): >10 µg/mL; IC50 (Human rhinovirus sp. [3]): 0.05 µg/mL (≈ 0.144 µM)
CC(C)S(=O)(=O)n1c(N)nc2ccc(/C(=N/O)c3ccccc3)cc21 [ENVIROXIME] | – | – | IC50 (Human rhinovirus sp. [3]): 0.05 µg/mL (≈ 0.139 µM)
